Assay outcomes from PubChem BioAssay.
This is a sample that favours compounds with a hit; in the whole collection about 2.3% have one here.
TRPC6 act = mouse TRPC6 channel activators, primary screen, cell-based, HEK293, membrane potential dye; Short transient receptor potential channel 6 (Mus musculus), Q61143; HEK293-TRPC6 membrane potential dye fluorescence; stronger effect = higher value; B-score at 10 µM; hit rate 0.13% among 310,000; AID 2550, 2010;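 active means B-score of the integrated fluorescence ratio above library mean plus 3 SD, and starting fluorescence ratio within library mean plus 5 SD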;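 further: higher score means more depolarization so channel activation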
TRPC4 block = inhibitors of mouse TRPC4 channel, primary screen, Fluo4 calcium, HEK293 TRPC4beta/mu-opioid cells; DAMGO-evoked Fluo4 calcium flux; stronger effect = lower value; B-score at 10 µM; hit rate 0.39% among 300,000; Short transient receptor potential channel 4 (Mus musculus), Q9QUQ5;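 active means B-score over 3 SD under the library average, no early fluorescence shift, positive overall ratio signal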
Target sequence (Q9QUQ5 whole entry, looked up): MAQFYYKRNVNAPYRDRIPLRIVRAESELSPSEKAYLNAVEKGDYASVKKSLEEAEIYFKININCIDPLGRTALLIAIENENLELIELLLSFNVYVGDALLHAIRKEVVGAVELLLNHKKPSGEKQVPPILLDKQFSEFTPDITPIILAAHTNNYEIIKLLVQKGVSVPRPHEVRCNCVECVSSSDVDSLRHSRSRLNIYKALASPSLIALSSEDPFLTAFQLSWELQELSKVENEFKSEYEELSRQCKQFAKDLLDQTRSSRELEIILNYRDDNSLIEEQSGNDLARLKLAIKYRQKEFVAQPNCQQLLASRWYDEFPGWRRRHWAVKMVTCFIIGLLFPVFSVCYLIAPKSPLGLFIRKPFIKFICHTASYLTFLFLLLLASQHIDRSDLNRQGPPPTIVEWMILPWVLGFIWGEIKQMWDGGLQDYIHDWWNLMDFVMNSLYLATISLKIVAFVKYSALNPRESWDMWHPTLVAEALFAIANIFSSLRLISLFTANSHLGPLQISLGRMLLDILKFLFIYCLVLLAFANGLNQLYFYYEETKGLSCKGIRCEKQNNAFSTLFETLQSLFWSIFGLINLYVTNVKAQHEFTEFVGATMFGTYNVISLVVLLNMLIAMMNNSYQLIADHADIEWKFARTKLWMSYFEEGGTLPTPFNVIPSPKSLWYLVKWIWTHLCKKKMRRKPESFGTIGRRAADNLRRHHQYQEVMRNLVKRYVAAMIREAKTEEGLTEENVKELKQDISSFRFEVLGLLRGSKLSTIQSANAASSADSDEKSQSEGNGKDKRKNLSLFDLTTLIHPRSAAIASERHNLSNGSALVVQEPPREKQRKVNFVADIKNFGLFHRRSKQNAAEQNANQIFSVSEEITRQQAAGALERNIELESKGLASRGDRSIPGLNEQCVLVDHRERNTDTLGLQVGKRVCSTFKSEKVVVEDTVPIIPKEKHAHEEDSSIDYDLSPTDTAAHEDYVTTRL
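Assay system – HEK293 line stably carrying TRPC4beta and mu-opioid receptor · Doses – single dose · Detection – Fluo4 calcium-dye fluorescence, kinetic read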
TRPC4 PAM = positive allosteric modulators of TRPC4, primary screen, cell-based, mouse TRPC4beta, HEK293 mu-opioid, Fluo-4 calcium. Short transient receptor potential channel 4 (Mus musculus), Q9QUQ5. DAMGO EC20, Fluo-4 Ca2+ flux; stronger effect = higher value. B-score at 10 µM. hit rate 0.42% among 310,000. AID 2227, 2009;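 active means B-score of calcium response area above 5 SD of library B-scores, with initial fluorescence ratio within 5 SD of library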;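 further: B-score of integrated fluorescence ratio over time as area under calcium response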
TRPC4 agonist = activators of mouse TRPC4 channel, primary screen, Fluo4 calcium, HEK293 TRPC4beta/mu-opioid cells | Short transient receptor potential channel 4 (Mus musculus), Q9QUQ5 | Fluo4 calcium fluorescence; stronger effect = higher value | B-score at 10 µM | hit rate 0.49% among 310,000 | AID 2237, 2010;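 active means B-score above 5 SD of library B-scores, and initial fluorescence ratio not above library mean plus 5 SD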;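 further: positive B-score marks a calcium rise read as TRPC4 activation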
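Material: HEK293 stable line with TRPC4beta plus mu-opioid receptor; technique: Fluo4 calcium-sensitive dye fluorescence, kinetic, 1 Hz baseline; timing: Fluo4 dye loading 45 min at room temperature, 110 s recording; controls: assay buffer as low control, maximal DAMGO as high control; read-out: integrated baseline-normalised fluorescence ratio, converted to per-well B score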
TRPC6 inh = mouse TRPC6 channel inhibitors, primary screen, cell-based, HEK293, membrane potential dye | AID 2553, 2010 | Short transient receptor potential channel 6 (Mus musculus), Q61143 | B-score at 10 µM | ACh-evoked depolarization; stronger effect = lower value | hit rate 1.1% among 310,000;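 active means B-score under library mean minus 3 SD, initial fluorescence not abnormally high, positive integrated signal ratio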;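 further: B-score derived from integrated fluorescence ratio over the kinetic read; more negative B-score means stronger inhibition of depolarization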
TRPC4 spec 2 = second selectivity test of TRPC6 inhibitors: effect on mouse TRPC4; shares compounds with TRPC6 inh; HEK293 TRPC4/MOR, membrane potential dye fluorescence; channel activated by saturating DAMGO dose; inhibition, % at 10 µM; hit rate 42% among 920;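 active means compounds whose fluorescence signal differed from control wells by over 3 SD, either direction, in both duplicate plates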
TRPC4 spec = mouse TRPC4 modulation by TRPC6 hits, confirmation, selectivity assay for TRPC6 inhibitor project, cell-based, HEK293 TRPC4/mu-opioid, membrane potential dye. shares compounds with TRPC6 inh. membrane potential fluorescence. activity change, negative = inhibition, % at 10 µM. hit rate 61% among 920. AID 2777, 2010;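 active means rise or fall in signal beyond 3 SD of buffer-only wells in both replicate plates, either sign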;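 further: integrated kinetic ratio of fluorescence range over baseline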
HEK293 MPD ctr 2-1 = nonspecific membrane potential effects, parental HEK293, confirmation, counter-screen for TRPC6 inhibitor project, cell-based, second counter screen. shares compounds with TRPC6 inh. parental HEK293 membrane potential dye fluorescence; maximal acetylcholine challenge after compound addition. signal change vs control, % at 10 µM. hit rate 31% among 920. AID 2779, 2010;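 active means membrane potential signal moving either way by over 3 SD of the maximum-effect control, in both duplicate plates, meaning non-specific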
HEK293 MPD ctr-1 = membrane potential modulation in parental HEK293, confirmation, counter-screen for TRPC6 inhibitor project, cell-based; shares compounds with TRPC6 inh; parental HEK293 membrane potential dye fluorescence; membrane potential signal change, % at 10 µM; hit rate 60% among 920; AID 2780, 2010;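 active means membrane potential signal shifting up or down by more than 3 SD of buffer-only wells, on both duplicate plates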
HEK293 MPD ctr-2 = parental HEK293 membrane potential modulation, confirmation, counter-screen for TRPC6 modulator project, cell-based; shares compounds with TRPC6 inh; membrane potential dye fluorescence; membrane potential signal change, % at 10 µM; hit rate 51% among 2,400;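 active means membrane potential signal moves up or down beyond 5 SD from buffer-only wells, on both duplicate plates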
HEK293 MPD ctr 2-2 = second counter-screen for TRPC6 modulators: effect in parental HEK293 cells | inhibition, % at 10 µM | membrane potential dye fluorescence; after compound, maximal acetylcholine stimulation | hit rate 14% among 2,400 | shares compounds with TRPC6 inh;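 active means membrane potential signal drops by more than 5 SD from the mean control signal, in both duplicate plates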;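 further: plate controls were acetylcholine ECmax control wells for no effect and buffer only wells for full effect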
TRPC4/MOR mod = TRPC4 modulation by TRPC6 hit compounds, confirmation, selectivity assay for TRPC6 modulator project, cell-based, HEK293 TRPC4/mu-opioid, membrane potential dye, mouse | shares compounds with TRPC6 inh | membrane potential fluorescence | percent change from control (negative = decrease, positive = increase), % at 10 µM | hit rate 69% among 2,400;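 active means membrane potential signal moved up or down beyond 5 SD of buffer control wells, in both duplicate plates, actives on both sides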;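 further: plate controls were assay buffer wells for no effect and DAMGO maximal-effect wells for full effect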
TRPC4 ctr inh 2 = second selectivity test of TRPC6 modulators against mouse TRPC4 | shares compounds with TRPC6 inh | HEK293 TRPC4/mu-opioid, membrane potential dye fluorescence; stimulated with maximal-effect DAMGO | inhibition, % at 10 µM | hit rate 55% among 2,400 | AID 488928;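 active means drop in membrane potential signal beyond 5 SD of the control wells in both duplicate plates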;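 further: TRPC4 counter screen for TRPC6 hits run under conditions tuned for TRPC6 not TRPC4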
TRPC6 inh conf = mouse TRPC6 channel inhibitors, confirmation, HEK293 cells, membrane potential dye, duplicate. hit rate 43% among 3,300. shares compounds with TRPC6 inh. inhibition, % at 10 µM. AID 488960, 2010. ACh-evoked depolarization;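 active means fluorescence ratio falls more than 5 SD below the full-stimulation control mean, in both duplicate runs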;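 further: integrated fluorescence ratio of peak minus minimum over baseline after agonist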
TRPC6 act conf = mouse TRPC6 channel activators, confirmation, HEK293 cells, membrane potential dye, duplicate; shares compounds with TRPC6 inh; HEK293-TRPC6 membrane potential dye fluorescence, FDSS; activation, % at 10 µM; hit rate 11% among 2,800; AID 488961, 2010;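 active means ratio signal rise beyond 5 SD above unstimulated control wells' mean, seen in both duplicate runs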;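 further: plate controls were buffer EC0 wells for no effect and acetylcholine ECmax response for full effect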
Numbers without * were called inactive; i = inactive; · = no result shown; + = active, no number.

SMILES | TRPC6 act | TRPC4 block | TRPC4 PAM | TRPC4 agonist | TRPC6 inh | TRPC4 spec 2 | TRPC4 spec | HEK293 MPD ctr 2-1 | HEK293 MPD ctr-1 | TRPC6 inh conf | TRPC6 act conf | others
CC(C)OCCCNC(=O)c1c(N)n(CC2CCCO2)c2nc3ccccc3nc12 (configuration not stated) | i | i | i | i | -5* | · | · | · | · | i | · | HEK293 MPD ctr-2=124%*;HEK293 MPD ctr 2-2=i;TRPC4/MOR mod=23%*;TRPC4 ctr inh 2=i
COc1ccc(-c2cc(=NCCC(=O)O)c3cc(C)ccc3o2)cc1 | i | i | i | i | i | · | · | · | · | · | ·
CC[n+]1c(SC)ccc2cc(OC)ccc21 | i | i | i | i | -5.2* | · | · | · | · | 58%* | i | HEK293 MPD ctr-2=-206%*;HEK293 MPD ctr 2-2=85%*;TRPC4/MOR mod=-30%*;TRPC4 ctr inh 2=54%*
CCCCc1nc(N2CCNCC2)c(C#N)c2c1CSC(C)(C)C2 | i | i | i | i | -7.8* | 44%* | i | i | 0.9%* | i | i
O=P(Nc1c(Cl)cccc1Cl)(c1ccccc1)c1nc2c(s1)CCCC2 (configuration not stated) | i | i | i | i | i | · | · | · | · | · | ·
Clc1ccc2sc(C3CCNCC3)nc2c1 | i | i | i | 187* | -6* | · | · | · | · | i | i | HEK293 MPD ctr-2=i;HEK293 MPD ctr 2-2=i;TRPC4/MOR mod=47%*;TRPC4 ctr inh 2=52%*
CC1N=C(c2ccccc2Cl)c2cc(Br)ccc2NC1=O (configuration not stated) | i | i | i | i | i | · | · | · | · | · | ·
CC(C)[N+](C)(CCC(C(N)=O)(c1ccccc1)c1ccccc1)C(C)C | i | i | i | i | -6.6* | · | · | · | · | 88%* | i | HEK293 MPD ctr-2=i;HEK293 MPD ctr 2-2=101%*;TRPC4/MOR mod=i;TRPC4 ctr inh 2=i
C/C(CC(c1ccccc1)c1c(O)c2ccccc2oc1=O)=N\Nc1ccc([N+](=O)[O-])cc1[N+](=O)[O-] (configuration not stated) | i | i | i | i | i | · | · | · | · | · | ·
CCN(CC)C(=O)c1ccc(NC(=O)CNC(C)c2cccc3ccccc23)cc1 (configuration not stated) | i | i | i | i | i | · | · | · | · | · | ·
CN1CCN(c2cccc3c2C(=O)c2ccccc2C3=O)CC1 | i | i | 17* | i | -18* | · | · | · | · | 80%* | i | HEK293 MPD ctr-2=-288%*;HEK293 MPD ctr 2-2=82%*;TRPC4/MOR mod=-53%*;TRPC4 ctr inh 2=72%*
COc1cccc(C2(O)CCN(CC(=O)Nc3nc(C)cs3)CC2)c1 | i | i | i | i | i | · | · | · | · | · | ·
O=C(/C=C/c1c[nH]c2ccccc12)c1c(O)n(CCc2ccccc2)c(=O)[nH]c1=O | 144* | i | i | i | i | · | · | · | · | i | 390%* | HEK293 MPD ctr-2=+;HEK293 MPD ctr 2-2=i;TRPC4/MOR mod=392%*;TRPC4 ctr inh 2=i
Cc1ccc(-c2nc3ccccc3c(=O)n2-c2cc(C)ccn2)cc1 | i | i | i | i | i | · | · | · | · | · | ·
CN1CCN(c2ccc(NC(=O)Oc3ccccc3)cc2)CC1 | i | i | i | i | i | · | · | · | · | · | ·
Cc1cccc(C)c1OP(N)(=O)OCC(F)(F)F (configuration not stated) | i | i | i | i | i | · | · | · | · | · | ·
CCCCCCCSc1cc(OC)c(CCNC)cc1OC | i | i | i | i | -5.1* | · | · | · | · | 43%* | i | HEK293 MPD ctr-2=i;HEK293 MPD ctr 2-2=i;TRPC4/MOR mod=i;TRPC4 ctr inh 2=50%*
CCCC/C(=N/O)c1c(C)[nH]c2ccccc12 | i | i | i | i | -9.5* | i | -13%* | i | -142%* | i | i
Cc1cccc(-c2nc3ccc(C(=O)N4CCC5(CC4)OCCO5)cc3nc2-c2cccc(C)c2)c1 | 13* | i | i | i | -7.3* | · | · | · | · | 79%* | 116%* | HEK293 MPD ctr-2=i;HEK293 MPD ctr 2-2=i;TRPC4/MOR mod=14%*;TRPC4 ctr inh 2=i
CC12CCC3C(CC=C4CC(O)CCC43C)C1C/C(=C\c1ccccc1F)C2=O (configuration not stated) | i | i | i | i | i | · | · | · | · | · | ·
CCOC(=O)C1(CCc2ccccc2)CCN(Cc2ccc3c(c2)OCCO3)CC1 | i | i | i | i | i | · | · | · | · | · | ·
